Columns and labels:
[1] = Chemical stability in phosphate buffered saline; type: physicochemical; conditions: PBS at RT, up to/after 4 h incubation
Outline: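 ¹⁷⁷Lu-labelled peptide (120 pmol/mL) was kept in phosphate buffered saline at room temperature. Aliquots were taken at intervals up to […] and analysed by HPLC for percentage intact radiopeptide relative to post-labelling radiochemical purity.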

[2] = Renal toxicity: creatinine and urea in serum; type: in vivo, BALB/c nude mice
Outline: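 The same treated double-xenografted nude mice (saline, 15 or 30 MBq i.v.; n=5) gave weekly venous blood samples. Serum creatinine and urea were measured with specific kits on a semiautomatic biochemical analyser. Values were compared between treated and control groups over weeks from cell inoculation (week −2) onward.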

[3] = target: T1, A431-CCK2R cell line expressing the human CCK2R (Homo sapiens, UniProt P32239); assay: Cell uptake; type: cell-based; conditions: A431-CCK2R cells, 2 h incubation, 0.4 nM
T1 sequence (P32239 1-447): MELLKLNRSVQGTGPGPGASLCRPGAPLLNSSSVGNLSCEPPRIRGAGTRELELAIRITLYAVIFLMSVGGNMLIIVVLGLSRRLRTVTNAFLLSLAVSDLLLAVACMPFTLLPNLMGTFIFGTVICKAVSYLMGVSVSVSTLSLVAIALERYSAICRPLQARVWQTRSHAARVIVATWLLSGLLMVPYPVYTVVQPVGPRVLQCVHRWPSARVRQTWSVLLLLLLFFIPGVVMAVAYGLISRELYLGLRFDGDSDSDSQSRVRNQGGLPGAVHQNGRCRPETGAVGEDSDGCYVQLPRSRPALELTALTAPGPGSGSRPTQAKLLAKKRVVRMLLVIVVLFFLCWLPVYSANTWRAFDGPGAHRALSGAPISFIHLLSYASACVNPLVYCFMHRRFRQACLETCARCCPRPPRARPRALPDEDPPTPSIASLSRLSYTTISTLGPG
Outline: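 A431-CCK2R and A431-mock cells were cultured in DMEM with 10% FBS, penicillin/streptomycin/L-glutamine at 37°C, 5% CO₂. They were seeded at 1.0×10⁶ cells/well and grown 48 h to confluency. Peptides were labelled with ¹⁷⁷LuCl₃ (~50 GBq/µmol) in ascorbate buffer pH 5 with gentisic acid and L-Met, 80°C. Triplicate wells received ~100,000 cpm (0.4 nM) for 2 h. The internalized fraction was gamma-counted as % of total added.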

[4] = Biodistribution: uptake in normal organs and tissues; type: in vivo, BALB/c nude mice; conditions: 30 min p.i.
Outline: (§1)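 Female and male BALB/c nude mice, 5-6 weeks old, carried A431-CCK2R and A431-mock xenografts in opposite flanks (2×10⁶ cells each). Tumours grew for ~14 days to ~0.2 g. Kit-prepared ¹⁷⁷Lu-peptide, 1 MBq (20 pmol; 50 GBq/µmol), was injected into the tail vein. Groups of five were killed at 30 min, 4 h, 1 d, 2 d, 3 d and 7 d; dissected tissues were gamma-counted and expressed as % IA/g.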

[5] = tested on: A431-CCK2R xenografts; assay: Experimental radionuclide therapy, receptor-positive tumour growth; type: in vivo, BALB/c nude mice; conditions: for mean SGR A431-CCK2R: single i.v. treatment; for TVDT increase by a factor in comparison to the control group: A431-CCK2R tumours
[6] = Stability against enzymatic degradation in human serum; type: in vitro ADME
Outline: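 The ¹⁷⁷Lu-labelled peptide was incubated in human serum at 37°C and sampled at time points up to 24 h. Proteins were precipitated with acetonitrile (1:1.5) and centrifuged; supernatant was diluted 1:1 with water before HPLC for intact radiopeptide. Half-life came from first-order exponential decay fitting.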

[7] = tested on: A431-CCK2R xenografts; assay: Biodistribution: uptake in receptor-positive tumour xenograft; type: in vivo, BALB/c nude mice; conditions: 30 min p.i.
Outline: as §1

[8] = type: physicochemical
Outline: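 Labelling used ~2 GBq ¹⁷⁷LuCl₃ in 1 mL dilute HCl, heated at 80°C for 15-25 min. Kits were stored up to 6 months; labelled product was held up to 48 h at room temperature or −20°C. Radiochemical purity was measured by RP-HPLC.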

[9] = tested on: A431-mock xenografts; assay: Experimental radionuclide therapy, receptor-negative tumour growth; type: in vivo, BALB/c nude mice; conditions: for mean SGR A431-mock: single i.v. treatment
[10] = Medullary toxicity: white blood cell and platelet counts; type: in vivo, BALB/c nude mice
Outline: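 Double-xenografted nude mice were dosed as in the therapy study (saline, 15 or 30 MBq i.v.), n=5. Weekly, 0.1 mL venous blood was drawn from the superficial temporal vein by lancet, up to eight samples per animal. White blood cells and platelets were counted on an automatic haematology analyser. Counts were expressed relative to basal values (week −2 = inoculation; week 0 = treatment).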

[11] = 15 MBq group, week 0 (week of treatment)
[12] = 15 MBq group, week -2 (cell inoculation)
[13] = 30 MBq group, week 0 (week of treatment)
[14] = 30 MBq group, week -2 (cell inoculation)
[15] = 15 MBq, one week after treatment

CCCC[C@H](NC(=O)[C@H](Cc1c[nH]c2ccccc12)NC(=O)[C@H]1CCCCNC(=O)[C@H](NC(=O)CN2CCN(CC(=O)O)CCN(CC(=O)O)CCN(CC(=O)O)CC2)CCC(=O)N[C@@H](C)C(=O)N[C@@H](Cc2ccc(O)cc2)C(=O)N1)C(=O)N[C@@H](CC(=O)O)C(=O)N[C@@H](Cc1ccccc1)C(N)=O [^177Lu-DOTA-cyclo-MG2, metal not drawn]
RCP during incubation in PBS [1]: above 98% | Creatinine (reference value 0.1-0.5) [2, 11]: 0.3 ± 0.1 mg/dL | Urea (reference value 17-38) [2, 11]: 25 ± 7 mmol/L | Creatinine (reference value 0.1-0.5) ([2]; 15 MBq group, week 1): 0.2 ± 0.1 mg/dL | Urea (reference value 17-38) ([2]; 15 MBq group, week 1): 27 ± 6 mmol/L | Creatinine (reference value 0.1-0.5) ([2]; 15 MBq group, week 2): 0.3 ± 0.2 mg/dL | Urea (reference value 17-38) ([2]; 15 MBq group, week 2): 34 ± 3 mmol/L | Creatinine (reference value 0.1-0.5) ([2]; 15 MBq group, week 3): 0.2 ± 0.1 mg/dL | Urea (reference value 17-38) ([2]; 15 MBq group, week 3): 34 ± 5 mmol/L | Creatinine (reference value 0.1-0.5) ([2]; 15 MBq group, week 4): 0.5 ± 0.2 mg/dL | Creatinine (reference value 0.1-0.5) ([2]; 15 MBq group, week 5): 0.7 mg/dL | Creatinine (reference value 0.1-0.5) ([2]; 15 MBq group, week -1): 0.2 ± 0.1 mg/dL | Urea (reference value 17-38) ([2]; 15 MBq group, week -1): 32 ± 2 mmol/L | Creatinine (reference value 0.1-0.5) [2, 12]: 0.1 ± 0.02 mg/dL | Urea (reference value 17-38) [2, 12]: 30 ± 4 mmol/L | urea above the upper limit of the reference value ([2]; 15 MBq, beginning from week 4 after treatment): 40 to 44 mmol/L | Creatinine (reference value 0.1-0.5) [2, 13]: 0.2 ± 0.1 mg/dL | Urea (reference value 17-38) [2, 13]: 27 ± 2 mmol/L | Creatinine (reference value 0.1-0.5) ([2]; 30 MBq group, week 1): 0.2 ± 0.1 mg/dL | Urea (reference value 17-38) ([2]; 30 MBq group, week 1): 37 ± 3 mmol/L | Creatinine (reference value 0.1-0.5) ([2]; 30 MBq group, week 2): 0.3 ± 0.2 mg/dL | Creatinine (reference value 0.1-0.5) ([2]; 30 MBq group, week -1): 0.3 ± 0.2 mg/dL | Urea (reference value 17-38) ([2]; 30 MBq group, week -1): 29 ± 4 mmol/L | Creatinine (reference value 0.1-0.5) [2, 14]: 0.2 ± 0.1 mg/dL | Urea (reference value 17-38) [2, 14]: 26 ± 3 mmol/L | urea levels above the reference limit ([2]; 30 MBq, beginning from week 2 after treatment): 39 to 63 mmol/L | creatinine levels above the reference limit ([2]; 30 MBq, beginning from week 3 after treatment): 0.6 to 0.8 mg/dL | internalized radioligand fraction (% of total) [3]: 16.1±1.9% | kidney uptake, maximal value [4]: 2.64 % IA/g | mean SGR A431-CCK2R ([5]; 15 MBq group (0.6 nmol)): 0.048±0.011 | mean SGR A431-CCK2R ([5]; 30 MBq group (1.2 nmol)): 0.033±0.002 | TVDT increase by a factor in comparison to the control group ([5]; high activity group (30 MBq)): 2.5 | TVDT increase by a factor in comparison to the control group ([5]; low activity group (15 MBq)): 1.7 | half-life [6]: 17.8 h | maximal tumour uptake [7]: 5.99 % IA/g | mean RCP for the different time points after storage of the kits ([8]; kit storage up to 6 months, n=4): 97.8±1.3% | RCP after preparation ([8]; kit-prepared, directly after preparation): 97.8±1.3% | RCP at 24 h after preparation ([8]; stored at RT): 96.3±1.4% | mean SGR A431-mock ([9]; 15 MBq group (0.6 nmol)): 0.068±0.005 | mean SGR A431-mock ([9]; 30 MBq group (1.2 nmol)): 0.042±0.004 | TVDT increase by a factor in comparison to the control group ([9]; A431-mock tumours, high activity group (30 MBq)): 1.8 | reduction in PLT counts compared to the basal value [10, 15]: 51.2-52.8% | reduction in WBC counts compared to the basal value [10, 15]: 37.8-40.8% | PLT value ([10]; 15 MBq, week 1 after treatment, reference 558-1,454): 531±45 ×10^9/L | decline of PLT value compared to the basal value ([10]; 30 MBq, after treatment): 44.8-58.0% | reduction of WBC value compared to the basal value ([10]; 30 MBq, week 1 after treatment): 67.2-70.9% | WBC value below the lower reference limit ([10]; 30 MBq, week 1 and 2 after treatment, reference 3.11-13.04): 2.17-2.94 ×10^9/L | PLT value below the reference values ([10]; 30 MBq, week 2 and 3 after treatment): 524-549 ×10^9/L
